Data as given in article PMC6426238 (Helvetica chimica acta, 2018).

Legend:
HEK293 cells = test: cell penetration by confocal fluorescence microscopy; format: cell-based; conditions: FAM-labeled peptides, membrane stain R18
In short: (§1)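 FAM-labelled octa-Adp derivatives (side chains as free carboxylic acids, esters or amides) were purified by preparative HPLC. Unless stated otherwise, TFA counter-ions were removed with OH-form anion-exchange resin before use.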

MCF-7 cells = test: as above; format: cell-based; conditions: FAM-labeled peptides, membrane stain R18
In short: as §1

Caco2-cells = conditions: degraded cyanophycin dipeptides; cited from earlier work
Plasmodium berghei = test: parasitaemia reduction after intravenous tail-vein injection to infected mice; format: in vivo; conditions: P. berghei-infected mice
In short: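 Single intravenous injection into the tail vein of mice, either uninfected or infected with Plasmodium berghei. Test compound was given in 0.9% NaCl at 0.01 ml/g body weight, with doses in μmol/kg. Oligo-arginine TFA salts were treated with Amberlyst A-26 (OH form) resin to remove TFA. Doses refer to the free peptide unless a TFA salt is stated. Read-outs were acute signs (death and its timing, heart rate, ataxia) and parasitaemia reduction in infected mice.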

| Compound | cell permeability (CFM) (HEK293 cells) | cell permeability (CFM) (MCF-7 cells) | absorption by Caco2-cells (Caco2-cells) | other results |
| --- | --- | --- | --- | --- |
| NCCCC[C@H](NC(=O)C[C@H](N)C(=O)O)C(=O)O [β-Asp-Lys] | – | – | absorbed | – |
| N=C(N)NCCC[C@H](NC(=O)CC(N)C(=O)O)C(=O)O (stereo partly drawn) [H-Adp-OH, H-βAsp-αArg-OH] | – | – | absorbed | – |
| O=CN(O)CCCP(=O)(O)O [Na-fosmidomycin, fosmidomycin] | – | – | – | Parasitaemia reduction (Plasmodium berghei; i.v. dose 1.5·10^4 μmol/kg): No parasitaemia reduction (Parasitaemia reductions < 20% must be considered non-significant in this investigation: ‘no parasitaemia reduction’); Parasitaemia reduction (Plasmodium berghei; i.v. dose 1.5·10^6 μmol/kg): 95% Parasitaemia reduction; Parasitaemia reduction (Plasmodium berghei; i.v. dose 5·10^3 μmol/kg): No parasitaemia reduction (Parasitaemia reductions < 20% must be considered non-significant in this investigation: ‘no parasitaemia reduction’); Parasitaemia reduction (Plasmodium berghei; i.v. dose 5·10^5 μmol/kg): 72% Parasitaemia reduction |

Now from value to compound, other results behind:

| cell permeability (CFM) (HEK293 cells) | cell permeability (CFM) (MCF-7 cells) | Compound | absorption by Caco2-cells (Caco2-cells) | other results |
| --- | --- | --- | --- | --- |
| mediocre to high cell permeability | mediocre to high cell permeability | FAM-(Adp(OMe))8-NH2 [Compound 8] | – | – |
| mediocre to high cell permeability | mediocre to high cell permeability | FAM-(Adp(NMe2))8-NH2 [Compound 9] | – | – |
| does not enter the cells at all | does not enter the cells at all | FAM-Adp8-NH2 [Compound 7] | – | – |
